For series [1], the system named is Staphylococcus aureus. In words: Antibacterial activity against methicillin-resistant Staphylococcus aureus NRS70 in ICR mouse neutropenic thigh infection model assessed as reduction in bacterial load at 20 mg/kg, sc tid administered every 8 hrs starting from 1 hr post infection and measured 7 hrs post last dose. The series is classed as functional, organism-based. A digest of the protocol: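 Female ICR mice (n = 8 per group) made neutropenic with ip cyclophosphamide 200 mg/kg at 4 days and 1 day pre-infection; 100 μL NRS70 (~1×10^6 CFU/mL in brain–heart infusion) injected im into right thigh; sc doses at 1, 9, 17 h; thighs harvested at 24 h, homogenized, plated in triplicate on LB agar; log10 CFU/g.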

For series [2], the system named is Staphylococcus aureus. In words: Antibacterial activity against Staphylococcus aureus COL expressing pbpA antisense plasmid assessed as increase in zone of inhibition after 18 to 20 hrs in presence of xylose. Type of series: functional, organism-based. A digest of the protocol: (§1)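 MRSA COL strains carrying pbpA, pbp2, mecA or pbp3 under antisense control were grown overnight on agar with 34 μg/mL chloramphenicol. Molten chloramphenicol agar with 0 or 50 mM xylose was seeded at 1×10^7 CFU/mL and set. Compound (10 μL) was spotted on the agar, and plates were incubated 36 °C for 18–20 h. Susceptibility with and without xylose induction was compared.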

In series [3] the test system is Staphylococcus aureus. Briefly: Antibacterial activity against Staphylococcus aureus COL expressing pbp2a antisense plasmid assessed as increase in zone of inhibition after 18 to 20 hrs in presence of xylose. Type of series: functional, organism-based. A digest of the protocol: as §1
Series [4] concerns Staphylococcus aureus. In words: Antibacterial activity against Staphylococcus aureus COL expressing pbp2 antisense plasmid assessed as increase in zone of inhibition after 18 to 20 hrs in presence of xylose. The series is classed as functional, organism-based. The essentials: as §1
In series [5] the test system is Staphylococcus aureus. Briefly: Antibacterial activity against Staphylococcus aureus COL expressing pbp3 antisense plasmid assessed as increase in zone of inhibition after 18 to 20 hrs in presence of xylose. The series is classed as functional, organism-based. The essentials:
as §1

In series [6] the test system is Mus musculus. In words: Oral bioavailability in ICR mouse peritonitis model infected with methicillin resistant Staphylococcus aureus ATCC 27660 at 10 mg/kg administered as single dose through gavage by UPLC analysis. Type of series: ADME, organism-based. The note with it: in vivo. The essentials: (§2)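 Female ICR mice, single 10 mg/kg oral gavage in 25% DMSO/55% propylene glycol/20% PBS (2.5 mg/mL); n = 3 per time point; terminal blood 0.5–30 h; plasma protein-precipitated with acetonitrile containing internal standard, quantified by UPLC-UV or MRM against mouse-plasma calibration curve (0–50 μg/mL).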

Series [7] relates to Mus musculus. Briefly: AUC (0 to last) in ICR mouse peritonitis model infected with methicillin resistant Staphylococcus aureus ATCC 27660 at 10 mg/kg, po administered as single dose through gavage measured after 30 hrs by UPLC analysis. Details: dose 10 mg/kg, time 0 - last, route oral. Type of series: ADME, organism-based. The note with it: in vivo, 30 h. A digest of the protocol: as §2

The subject of series [8] is Mus musculus. Briefly: AUC (0 to infinity) in ICR mouse peritonitis model infected with methicillin resistant Staphylococcus aureus ATCC 27660 at 10 mg/kg, iv administered as single dose by UPLC analysis. The series is classed as ADME, organism-based. More on the design: dose 10 mg/kg, time infinity, route intravenous. The note with it: in vivo.
The subject of series [9] is Mus musculus. Briefly: AUC (0 to infinity) in ICR mouse peritonitis model infected with methicillin resistant Staphylococcus aureus ATCC 27660 at 10 mg/kg, po administered as single dose through gavage by UPLC analysis. The following applies: in vivo. Type of series: ADME, organism-based. Details: dose 10 mg/kg, route oral, time infinity. A digest of the protocol:
as §2

Series [10] concerns Mus musculus. In words: Cmax in ICR mouse peritonitis model infected with methicillin resistant Staphylococcus aureus ATCC 27660 at 10 mg/kg, po administered as single dose through gavage measured at 0.5 hrs post dose by UPLC analysis. Type of series: ADME, organism-based. Details: dose 10 mg/kg, route oral. The following applies: in vivo. A digest of the protocol:
as §2

Series [11] has as its system Mus musculus. Briefly: Tmax in ICR mouse peritonitis model infected with methicillin resistant Staphylococcus aureus ATCC 27660 at 10 mg/kg, po administered as single dose through gavage by UPLC analysis. The note with it: in vivo. Type of series: ADME, organism-based. The essentials: as §2
The test system of series [12] is Mus musculus. In words: Clearance in ICR mouse peritonitis model infected with methicillin resistant Staphylococcus aureus ATCC 27660 at 10 mg/kg, iv administered as single dose measured up to 8 hrs by UPLC analysis relative to hepatic blood flow. The series is classed as ADME, organism-based. The following applies: in vivo. A digest of the protocol:
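Fast PK: female ICR mice (n = 2 per time point) given single tail-vein iv injection at 5, 10 or 20 mg/kg in 25% DMSO/65% propylene glycol/10% water (2.5, 5 or 10 mg/mL); terminal cardiac blood at 5 min, 40 min, 2, 4, 8 h; plasma analysed by UPLC with internal standard calibration.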

Series [13] relates to Mus musculus. Briefly: Volume of distribution in ICR mouse peritonitis model infected with methicillin resistant Staphylococcus aureus ATCC 27660 at 10 mg/kg, iv administered as single dose measured up to 24 hrs by UPLC analysis. Type of series: ADME, organism-based. The following applies: in vivo, 24 h.
Series [14] relates to Mus musculus. Briefly: Terminal half life in ICR mouse peritonitis model infected with methicillin resistant Staphylococcus aureus ATCC 27660 at 10 mg/kg, iv administered as single dose by UPLC analysis. The note with it: in vivo. Type of series: ADME, organism-based.
For series [15], the system named is Mus musculus. Briefly: Terminal half life in ICR mouse peritonitis model infected with methicillin resistant Staphylococcus aureus ATCC 27660 at 10 mg/kg, po administered as single dose through gavage by UPLC analysis. Type of series: ADME, organism-based. The following applies: in vivo. A digest of the protocol: as §2
A short description of series [16]: Solubility of compound in water. The series is classed as physicochemical. The note with it: buffer.
A short description of series [17]: Plasma concentration in ICR mouse neutropenic thigh model of methicillin-resistant Staphylococcus aureus NRS70 infection at 20 mg/kg, sc tid administered every 8 hrs starting from 1 hr post infection and measured 7 hrs post last dose by UPLC analysis. Type of series: ADME, organism-based. A digest of the protocol: (§3)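 Neutropenic thigh model (cyclophosphamide 200 mg/kg ip, NRS70 im), sc doses at 1, 9 and 17 h; at 24 h cardiac blood and uninfected thigh taken (n = 8 per group); thigh homogenate supernatant and plasma acetonitrile-quenched with internal standard, analysed by UPLC with MRM detection.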

Series [18] in a line: Drug level in uninfected thighs of ICR mouse neutropenic thigh model of methicillin-resistant Staphylococcus aureus NRS70 infection at 20 mg/kg, sc tid administered every 8 hrs starting from 1 hr post infection and measured 7 hrs post last dose by UPLC analysis. Type of series: ADME, organism-based. The note with it: read-out: Drug uptake. A digest of the protocol: as §3

Series [19] has as its system Mus musculus. Briefly: T>MIC in ICR mouse at 10 mg/kg, iv administered as single dose by UPLC analysis.
Series [20] deals with Mus musculus. Briefly: T>MIC in ICR mouse at 10 mg/kg, po administered as single dose through gavage by UPLC analysis.

For orientation: AUC means the area under the concentration-time curve, a measure of exposure. As usually defined, the Cmax is the peak of the concentration-time curve. Usually Tmax stands for the time from dosing to the highest level. As usually defined, the Vd is a proportionality between amount in the body and measured concentration, not a real space. Low values mean little distribution into tissue, high ones wide distribution into tissue. In general, solubility refers to how much of the substance goes into solution per volume.

Active and inactive are the calls of the source. The calls are words filed in the database; no cut-off is given here.

With `C#Cc1ccc(/C=C/c2nc3ccccc3c(=O)n2-c2cccc(C(=O)O)c2)cc1`, the result with Staphylococcus aureus [1], in the series on Staphylococcus aureus [2] and in the series on Staphylococcus aureus [3] was Active. Further, the result in the series with Staphylococcus aureus [4] and in the series on Staphylococcus aureus [5] was inactive.

`C#Cc1ccc(/C=C/c2nc3ccccc3c(=O)n2-c2cccc(C(=O)[O-])c2)cc1.[Na+]` came in with a F in the series with Mus musculus [6] of 37%. This molecule also displayed an AUClast with Mus musculus [7] of 552 µg·min/mL. The AUC came to 1570 µg·min/mL with Mus musculus [8] and 582 µg·min/mL with Mus musculus [9]. In the series with Mus musculus [10], this molecule had a Cmax of 2700 ng/mL. Also, the Tmax in the series on Mus musculus [11] came to 0.5 h. In the series on Mus musculus [12], the CL is listed as < 10%. Moreover, the Vd in the series on Mus musculus [13] was 3.58 L/kg. Moreover, the results for the “beta t1/2” value in the series on Mus musculus [14] and in the series on Mus musculus [15] were 6.5 h and 6.6 h, respectively. The solubility in [16] came out at 1500 µg/mL. The results for the concentration at 7 h in series [17] and in series [18] were 2430 ng/mL and 220 ng/mL, respectively. In addition, the “T>MIC” value with Mus musculus [19] worked out at 24 h; in the series on Mus musculus [20], 30 h.

The record behind these values is ChEMBL document CHEMBL3817745, “Structure-Activity Relationship for the 4(3H)-Quinazolinone Antibacterials” (J Med Chem, 2016).
